High-throughput results from PubChem.
The list is not random: actives were taken first. Their share in the collection is about 0.84%.
DDE Tn6 FP inh: DD(E)-Tn6 binding inhibition, primary FP screen; P02675; Fibrin DD(E) TRITC-Tn6 fluorescence polarization displacement; inhibition, % at 8.3 µM; hit rate 0.21% among 370,000; AID 720509;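 active = inhibition above a per-campaign cutoff: mean of compounds within control limits plus 3 SD, cut at about 15% in these data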;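 note: 0% = median of all compound wells on the plate and 100% = blocking peptide control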
Target sequence (P02675 whole entry, looked up): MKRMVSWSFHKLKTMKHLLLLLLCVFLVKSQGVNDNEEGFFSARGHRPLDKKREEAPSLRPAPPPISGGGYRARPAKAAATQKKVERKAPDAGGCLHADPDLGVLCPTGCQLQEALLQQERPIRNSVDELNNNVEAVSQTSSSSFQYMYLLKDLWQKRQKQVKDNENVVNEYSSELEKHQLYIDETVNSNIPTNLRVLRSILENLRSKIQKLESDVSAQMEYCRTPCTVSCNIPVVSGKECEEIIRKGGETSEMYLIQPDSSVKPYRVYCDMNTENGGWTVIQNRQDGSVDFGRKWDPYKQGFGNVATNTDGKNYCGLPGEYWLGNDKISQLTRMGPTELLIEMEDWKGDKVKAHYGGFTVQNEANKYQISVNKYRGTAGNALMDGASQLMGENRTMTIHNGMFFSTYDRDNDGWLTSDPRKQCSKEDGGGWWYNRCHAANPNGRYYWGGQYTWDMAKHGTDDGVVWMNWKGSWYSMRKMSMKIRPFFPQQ
SKN-1 block: inhibitors of C. elegans SKN-1; inhibition, % at 21.8 µM; hit rate 0.49% among 360,000; C. elegans VP596 Pgst-4::GFP/RFP ratio, acrylamide-induced, 24 h;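 active = interference check ratio from 0.5 to 1.5 plus GFP to RFP signal ratio inhibition reaching or exceeding a fixed threshold, cut at about 30% in these data, passing the limit was not always enough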
DDE Tn7 FP inh: DD(E)-Tn7 binding inhibition, primary FP screen; hit rate 0.13% among 370,000; FP displacement of FITC-Tn7 peptide from fibrin DD(E); 0% = median of compound wells per plate; inhibition, % at 8.3 µM; P02675; AID 720508;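 active = inhibition above the mean of compounds falling within the control limits plus 3 SD of them, cut at about 14% in these data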;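 note: 0% = plate median of compound wells and 100% = 10 µM Aha-Tn7 peptide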
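Measure: % inhibition scaled between sample-field median and high-control FP; Test system: human fibrin DD(E); Quantity: 2 µM final DD(E) protein; Doses: one dose, 8.3 µM nominal; Schedule: compound with protein 10 min, then 3 h after probe, room temperature; Detection: fluorescence polarization; Medium: Tris buffer with calcium and detergent, pH 7.8.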
MT1-MMP act inh: blocks activation of human MT1-MMP; P50281; HT1080 RFP-PRO-GFP cells, GFP/RFP ratio fluorescence, overnight; percent of plate control window, DMSO zero; GFP/RFP ratio change, % at 20 µM; hit rate 0.061% among 360,000; AID 651647;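 active = GFP/RFP ratio change of at least 30% with cell ATP level not reduced by more than half and red fluorescence within 50% of control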
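Assay system: HT1080 cells carrying an RFP-PRO-GFP reporter | Dosing: Single dose of 20 µM compound, 1% DMSO final | Incubation: Cells overnight before dosing, compound overnight, 37 °C, 5% CO2 | Evaluation: GFP/RFP fluorescence ratio | Control set: DMSO and RFP-L50D-GFP cell wells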
Tn6 DDE ctr: DD(E)-Tn6 binding inhibition, counter-screen | AID 720621 | inhibition, % at 8.3 µM | Fibrin DD(E), TRITC-Tn6 fluorescence polarization displacement; 0% = median of compound wells, not DMSO | hit rate 2% among 680 | shares compounds with DDE Tn6 FP inh;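 active = inhibition above the mean of test compounds lying between the control limits plus 3 SD of those, cut at about 14% in these data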;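 note: 0% = median of compound wells and 100% = wells with Aha-Tn7 blocking peptide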
DDE Tn6 confirm: confirmation of inhibitors of Tn6 binding to human fibrin DD(E) | inhibition, % at 8.3 µM | FP displacement of TRITC-Tn6 peptide from DD(E); 0% = per-plate median of test wells | shares compounds with DDE Tn6 FP inh | hit rate 10% among 680;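 active = inhibition above the mean of compounds lying within the control limits plus 3 SD, cut at about 16% in these data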;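 note: 100% = high control wells holding a competing inhibitor peptide at 10 µM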
An asterisk follows results filed as active; nt = not tested or not shown.

SMILES	DDE Tn6 FP inh	SKN-1 block	DDE Tn7 FP inh	MT1-MMP act inh	Tn6 DDE ctr	DDE Tn6 confirm
CCCCN(CCCNC(=O)CN1C(=O)COc2ccc(S(=O)(=O)N3CCC(C)CC3)cc21)Cc1ccccc1	-7	-22	-2	3	nt	nt
CCOc1ccccc1NC(=O)NCc1ccccn1	19*	-14	3	-2	8	5
COc1ccc(NC(=O)C(c2cc3c(cc2[N+](=O)[O-])OCO3)N(C)Cc2ccccc2)cc1 (stereo not given)	31*	1	1	-6	2	1
Cn1c(=O)n(C)c2cc(N3CCCC3)c(NC(=O)c3cccc(F)c3)cc21	15*	19	6	9	6	1
O=[N+]([O-])c1cccc(S(=O)(=O)N2CCN(S(=O)(=O)N3CCOCC3)CC2)c1	3	15	3	-2	nt	nt
COc1ccc(-n2ncc3c(N4CCC(C)CC4)ncnc32)cc1	-6	-15	6	2	nt	nt
CCc1ccc(OCC(=O)Nc2ccc3oc(=O)ccc3c2)cc1	17*	-14	6	-1	5	-2
Cc1nnc(N2C(=O)C(O)=C(C(=O)c3ccco3)C2c2ccc(F)cc2)s1 (stereo not given)	1	-15	3	-17	nt	nt
CN(C(=O)C12CC3CC(CC(C3)C1)C2)C1(C)CCS(=O)(=O)C1 (stereo not given)	15*	8	-3	3	3	0
CCc1nnc(NC(=O)CCn2cnc3ccccc3c2=O)s1	-1	-3	-4	2	nt	nt
O=C(Cn1[nH]c(=O)c2ccccc2c1=O)OCC(=O)c1ccccc1Cl	16*	12	6	4	0	0
Cc1c(C)n(CC(O)CN2CCCCC2)c2ccccc12 (stereo not given)	4	-11	-6	4	nt	nt
Cc1cc2cc(CNC(=O)Nc3ccc(Cl)c(Cl)c3)ccc2n1C	96*	66	-12	46	0	35*
CC[C@H](C)/C=C(C)/C=C/C(=O)Cc1cc(O)c(C)c(O)c1C=O	16*	34	10	6	0	5
CC(=O)C1=C(C)Nc2ncnn2C1c1ccccc1OCc1ccccc1 (stereo not given)	18*	7	6	3	3	2
CC1(C)CC(=O)N(CC(=O)N2CCN(c3cccc(C(F)(F)F)c3)CC2)c2ccccc2S1(=O)=O	-4	nt	9	nt	nt	nt
CC(=O)N1CCc2cc(S(=O)(=O)NCCC(=O)NCc3ccccc3)ccc21	18*	nt	1	nt	1	0
Nc1ccc2nc(N)sc2c1	5	6	-1	7	nt	nt
N#CC(C#N)=C1C=C2C=C(N3CCCCCC3)CCC2CC1 (stereo not given)	18*	-37	-7	-49	53*	10
CCC(CO)Nc1cccc2c1S(=O)(=O)N(Cc1cn(Cc3ccc(F)cc3)nn1)Cc1ccccc1O2 (stereo not given)	10	nt	-11	nt	nt	nt
O=C(N[C@@H](Cc1ccccc1)C(=O)OCC(=O)N1CCOCC1)c1cccs1	18*	-2	-1	2	3	-5
COC(=O)c1cccc(NC(=S)N2CCN(c3ccccc3F)CC2)c1	18*	-2	4	0	2	-8
Cc1c(-n2cc(C(=O)O)c(=O)c3cc(F)c(N4CCCC(O)C4)c(F)c32)c(=O)n(-c2ccccc2)n1C (stereo not given)	0	3	-8	-3	nt	nt
O=C(CN1CCN(c2ncc(C(F)(F)F)cc2Cl)CC1)N1CCN(c2ncc(C(F)(F)F)cc2Cl)CC1	4	17	2	-17	nt	nt
COC(=O)[C@]12C[C@H](CC(=O)NCCC(C)C)C(=O)N(Cc3ccc4c(c3)OCO4)C1=C[C@H](C(C)(C)C)O[C@@H]2C	4	nt	-6	nt	nt	nt
SMILES	DDE Tn6 FP inh	SKN-1 block	DDE Tn7 FP inh	MT1-MMP act inh	Tn6 DDE ctr	DDE Tn6 confirm
CCn1cnc2c(NCc3cccnc3)nc(C#N)nc21	-10	nt	2	nt	nt	nt
O=C(O)C(Oc1ccc2c(c1)oc(=O)c1ccccc12)c1ccccc1 (stereo not given)	8	-5	1	1	nt	nt
Cc1cc(C)n(-c2ccc(C(=O)N3CCN(S(=O)(=O)c4ccc(Br)cc4Cl)CC3)cc2)n1	4	-17	-2	2	nt	nt
O=C1/C(=C/c2ccccc2)SC(=S)N1CCCC(=O)N1CCCCC1CCO (stereo not given)	2	3	-6	1	nt	nt
Fc1cccc(Cn2ccc3ccc(-c4ccc5ccn(Cc6ccccc6)c5c4)cc32)c1	-7	nt	0	nt	nt	nt
O=c1[nH]nc(SCc2ccccc2Cl)n1-c1ccc2c(c1)OCCO2	16*	9	3	1	-6	-7
COCCn1c(C)cc(C2=NNC(=Nc3ccccc3)SC2)c1C	17*	27	-1	-9	6	-7
CC(C)(C)c1ccc(NC(=O)CCNC(=O)c2ccco2)cc1	15*	2	8	-1	-5	-5
Cc1cc2cc(CNC(=O)c3ccco3)ccc2n1C	27*	49*	-5	22	6	0
O=C(NC(Cc1cccc(F)c1)C(=O)O)C1CCCCC1 (stereo not given)	16*	4	-3	-1	-2	-6
C[n+]1c(-c2ccccc2)cc2c(=Cc3ccccc3)c3ccccc3n21	17*	63	-3	69	3	1
CCOc1ccc(-c2c[n+]3c(n2-c2ccccc2)CCCCC3)cc1	1	7	-4	-16	nt	nt
CC(=O)Nc1sc2c(c1-c1nc3ccccc3s1)CCN(C(C)C)C2	nt	9	nt	-120	nt	nt
CCCCN1CN2Cc3cc(F)ccc3C2CS1(=O)=O (stereo not given)	1	nt	-1	nt	nt	nt
COc1ccc(NC(=O)C2CCCN2C(=O)NC2CCCCC2)cc1 (stereo not given)	17*	8	1	-1	0	-5
COc1ccc(S(=O)(=O)N(C)CC(=O)Nc2ccccc2OC)cc1	23*	-30	6	2	5	0
CCOc1ccc(N(C)c2ccc(/C=C3/SC(=S)NC3=O)cc2)cc1	0	20	1	-91	nt	nt
Cc1cc2cc(CNC(=O)COc3ccccc3)ccc2n1C	46*	65	3	35	4	9
O=C(Nc1ccccc1F)Oc1cccc(OC(=O)Nc2ccccc2F)c1	15*	19	0	1	-1	0
